Reference: ChEMBL document CHEMBL1933052, “Synthesis and anti-protozoal activity of novel dihydropyrrolo[3,4-d][1,2,3]triazoles” (Eur J Med Chem, 2012)
In brackets after ≈: the same amount, converted by molar mass.

Assays:
Plasmodium falciparum = assay: Antimalarial activity against chloquine- and pyrimethamine-resistant Plasmodium falciparum K1 erythrocytic stage assessed as inhibition of [3H]hypoxanthine incorporation after 48 hrs by liquid scintillation counting; assay type: functional, organism-based
Procedure, shortened: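 Erythrocytic-stage cultures in hypoxanthine-free RPMI 1640 with 5% Albumax, exposed to serial drug dilutions at 37 °C under reduced oxygen for 48 h. 0.5 μCi [3H]-hypoxanthine per well was then added for a further 24 h. Cells were harvested onto glass-fibre filters and counted as CPM, expressed as % of untreated controls. IC50 was read from dose–response curves. Chloroquine was the reference.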

L6 = assay: Cytotoxicity against rat L6 cells after 72 hrs by resazurin assay; assay type: cell-based; details: L6, 72 h
Procedure, shortened: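 L6 rat skeletal myoblasts, 4×10^4 cells/well in RPMI 1640 with 10% FBS and L-glutamine; seven 3-fold serial dilutions, 90 to 0.123 µg/mL; 72 h; microscopic check of controls and sterility; resazurin added, 2 h further; fluorescence read at ex 536/em 588 nm.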

[1] = tested on: Trypanosoma brucei rhodesiense; assay: Trypanocidal activity against Trypanosoma brucei rhodesiense STIB 900 bloodstream forms after 72 hrs by resazurin assay; assay type: functional, organism-based; details: STIB 900, 72 h
Procedure, shortened: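 Bloodstream forms, 10^4/well, in MEM with 25 mM HEPES, extra glucose, non-essential amino acids, 0.2 mM 2-mercaptoethanol, 1 mM pyruvate, 15% heat-inactivated horse serum; seven 3-fold dilutions 90 to 0.123 µg/mL; 37 °C, 5% CO2, 72 h; resazurin 2–4 h more; fluorescence ex 536/em 588 nm; melarsoprol standard.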

Leishmania donovani = assay: Leishmanicidal activity against Leishmania donovani MHOM/ET/67/L82 amastigote forms after 72 hrs by resazurin assay; assay type: functional, organism-based; details: MHOM/ET/67/L82, 72 h
Trypanosoma cruzi = assay: Trypanocidal activity against trypomastigote Trypanosoma cruzi Tulahuen C2C4 infected in L6 cells after 96 hrs by beta-galactosidase reporter gene assay; assay type: functional, organism-based; details: Tulahuen C2C4, L6, 96 h

SMILES | IC50 (Plasmodium falciparum) | IC50 (L6) | IC50 [1] | IC50 (Leishmania donovani) | IC50 (Trypanosoma cruzi)
O=C1[C@H]2N=NN(Cc3nc(-c4ccccc4)no3)[C@H]2C(=O)N1c1ccccc1 | 22.6 µg/mL (≈ 60.4 µM) | 47.3 µg/mL (≈ 126 µM) | 7 µg/mL (≈ 18.7 µM) | 1.6 µg/mL (≈ 4.27 µM) | 46.1 µg/mL (≈ 123 µM)
O=C1[C@H]2N=NN(Cc3nc(-c4ccc(Cl)cc4)no3)[C@H]2C(=O)N1c1ccccc1 | 24.9 µg/mL (≈ 60.9 µM) | 49.5 µg/mL (≈ 121 µM) | 17.2 µg/mL (≈ 42.1 µM) | 3.2 µg/mL (≈ 7.83 µM) | 49 µg/mL (≈ 120 µM)
O=C1[C@H]2N=NN(Cc3nc(-c4ccc(Br)cc4)no3)[C@H]2C(=O)N1c1ccccc1 | 26.9 µg/mL (≈ 59.3 µM) | 58.6 µg/mL (≈ 129 µM) | 18.2 µg/mL (≈ 40.2 µM) | 3.5 µg/mL (≈ 7.72 µM) | 54.9 µg/mL (≈ 121 µM)
O=C1[C@H]2N=NN(Cc3nc(-c4ccc(F)cc4)no3)[C@H]2C(=O)N1c1ccccc1 | 23.6 µg/mL (≈ 60.2 µM) | > 100 µg/mL | 12.3 µg/mL (≈ 31.3 µM) | 4.1 µg/mL (≈ 10.4 µM) | 62.4 µg/mL (≈ 159 µM)
Cc1ccc(-c2noc(CN3N=N[C@@H]4C(=O)N(c5ccccc5)C(=O)[C@@H]43)n2)cc1 | 13.2 µg/mL (≈ 34 µM) | 15.2 µg/mL (≈ 39.1 µM) | 8.4 µg/mL (≈ 21.6 µM) | 2.2 µg/mL (≈ 5.66 µM) | 38.9 µg/mL (≈ 100 µM)
O=C1[C@H]2N=NN(Cc3nc(-c4ccc(I)cc4)no3)[C@H]2C(=O)N1c1ccccc1 | 20.4 µg/mL (≈ 40.8 µM) | 48.6 µg/mL (≈ 97.2 µM) | 18.8 µg/mL (≈ 37.6 µM) | 3.6 µg/mL (≈ 7.2 µM) | 47.2 µg/mL (≈ 94.4 µM)
O=C1[C@H]2N=NN(Cc3nc(-c4ccc([N+](=O)[O-])cc4)no3)[C@H]2C(=O)N1c1ccccc1 | 14.7 µg/mL (≈ 35.1 µM) | > 100 µg/mL | 8 µg/mL (≈ 19.1 µM) | 2 µg/mL (≈ 4.77 µM) | 41.1 µg/mL (≈ 98 µM)
COc1ccc(-c2noc(CN3N=N[C@@H]4C(=O)N(c5ccccc5)C(=O)[C@@H]43)n2)cc1 | 17 µg/mL (≈ 42 µM) | > 100 µg/mL | 16.9 µg/mL (≈ 41.8 µM) | 3.4 µg/mL (≈ 8.41 µM) | 54 µg/mL (≈ 134 µM)
CSc1ccc(-c2noc(CN3N=N[C@@H]4C(=O)N(c5ccccc5)C(=O)[C@@H]43)n2)cc1 | 20.6 µg/mL (≈ 49 µM) | > 100 µg/mL | 16.3 µg/mL (≈ 38.8 µM) | 3.5 µg/mL (≈ 8.32 µM) | 48.5 µg/mL (≈ 115 µM)
O=C1[C@H]2N=NN(Cc3nc(-c4ccc(C(F)(F)F)cc4)no3)[C@H]2C(=O)N1c1ccccc1 | 15 µg/mL (≈ 33.9 µM) | 44.4 µg/mL (≈ 100 µM) | 13.9 µg/mL (≈ 31.4 µM) | 3.7 µg/mL (≈ 8.36 µM) | 51.4 µg/mL (≈ 116 µM)
CN(C)c1ccc(-c2noc(CN3N=N[C@@H]4C(=O)N(c5ccccc5)C(=O)[C@@H]43)n2)cc1 | 21 µg/mL (≈ 50.3 µM) | > 100 µg/mL | 13.1 µg/mL (≈ 31.4 µM) | 4.5 µg/mL (≈ 10.8 µM) | 36.6 µg/mL (≈ 87.7 µM)
O=C(Cn1ccnc1[N+](=O)[O-])NCc1ccccc1 [BENZNIDAZOLE] |  |  |  |  | 0.464 µg/mL (≈ 1.78 µM)
CCCCCCCCCCCCCCCCOP(=O)([O-])OCC[N+](C)(C)C [MILTEFOSINE] |  |  |  | 0.171 µg/mL (≈ 0.42 µM) | 
COc1cc([C@@H]2c3cc4c(cc3[C@H](O)[C@H]3COC(=O)[C@H]23)OCO4)cc(OC)c1OC [PODOFILOX] |  | 0.007 µg/mL (≈ 0.0169 µM) |  |  | 
